# Laboratory results: ChEMBL document CHEMBL3102812 (J Med Chem, 2013)
# Calls of active or inactive are those of the source. The rule behind the calls is not given here.
# Assays:
# Trypanosoma cruzi [1] = test: Antitrypanosomal activity against Trypanosoma cruzi Tulahuen 6 infected in Swiss mouse assessed as mouse survival at 100 mg/kg, po qd administered on day 8 post-infection measured on same day by microscopic analysis; assay type: functional, organism-based; design: dose 100 mg/kg
# Trypanosoma cruzi [2] = test: Antitrypanosomal activity against Trypanosoma cruzi Tulahuen 6 infected in Swiss mouse assessed as mouse survival at 100 mg/kg, po qd administered on day 8 post-infection for 20 days followed by 10 days non-treatment period followed by three cycles of immunosuppression measured on day 58 post-infection by microscopic analysis; assay type: functional, organism-based; design: dose 100 mg/kg
# [3] = Partition coefficient, log D of the compound at pH 7.4 by chromatographic method; conditions: octanol/water
# [4] = Plasma clearance in Swiss mouse at 2 mg/kg, iv and 20 mg/kg, po by LC/MS analysis; assay type: ADME, organism-based
# [5] = Volume of distribution at steady state in Swiss mouse at 2 mg/kg, iv and 20 mg/kg, po by LC/MS analysis; assay type: ADME, organism-based; conditions: in vivo, read-out: Vdss
# [6] = Half life in Swiss mouse at 2 mg/kg, iv by LC/MS analysis; assay type: ADME, organism-based; design: dose 2 mg/kg, route intravenous; conditions: in vivo
# [7] = Kinetic aqueous solubility of the compound in phosphate buffer at pH 2 by nephelometric analysis; conditions: phosphate buffer
# Mus musculus [8] = test: Toxicity in Swiss mouse at 20 mg/kg, po; conditions: in vivo
# [9] = Kinetic aqueous solubility of the compound in phosphate buffer at pH 6.5 by nephelometric analysis
# Trypanosoma cruzi [10] = test: Antitrypanosomal activity against Trypanosoma cruzi Tulahuen 6 amastigotes infected in rat L6 cells after 96 hrs by colorimetric method; assay type: functional, organism-based; conditions: Tulahuen 6, L6, 96 h
# Trypanosoma cruzi [11] = test: Antitrypanosomal activity against Trypanosoma cruzi Tulahuen 6 infected in Swiss mouse assessed as reduction in blood parasitemia at 20 mg/kg, po qd administered on day 8 post-infection for 10 days by microscopic analysis; assay type: functional, organism-based; design: dose 20 mg/kg
# How it was run: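 Infected Swiss mice dosed orally at 20 mg/kg once daily for up to 10 days starting day 8 pi; blood parasitemia followed by microscopy throughout dosing, scored as cleared or not during the dosing period.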
# Trypanosoma cruzi [12] = test: Antitrypanosomal activity against Trypanosoma cruzi Tulahuen 6 infected in Swiss mouse at 20 mg/kg, po qd administered on day 8 post-infection for 20 days followed by 10 days non-treatment period followed by three cycles of immunosuppression measured on day 58 post-infection by PCR analysis; assay type: functional, organism-based; design: dose 20 mg/kg
# Mus musculus [13] = test: Toxicity in Swiss mouse assessed as weight loss at 25 mg/kg, po bid for 2.5 days; assay type: organism-based; design: dose 25 mg/kg, route oral; conditions: in vivo, 60 h
# How it was run: (§1)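 Acute toxicity by stepwise cumulative oral dosing in two mice per compound: 25 and/or 50 mg/kg twice daily for 2.5 days to […]; animals observed for 1 week after the last dose for adverse effects and weight loss.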
# Mus musculus [14] = test: Oral bioavailability in Swiss mouse at 20 mg/kg by LC/MS analysis; assay type: ADME, organism-based; conditions: in vivo
# Trypanosoma cruzi [15] = test: Antitrypanosomal activity against Trypanosoma cruzi Tulahuen 6 infected in Swiss mouse assessed as mouse survival at 20 mg/kg, po qd administered on day 8 post-infection measured on same day by microscopic analysis; assay type: functional, organism-based; design: dose 20 mg/kg
# [16] = Half life in Swiss mouse at 20 mg/kg, po by LC/MS analysis; assay type: ADME, organism-based; design: dose 20 mg/kg, route oral; conditions: in vivo
# Mus musculus [17] = test: Toxicity in Swiss mouse assessed as weight loss at 50 mg/kg, po bid for 2.5 days; assay type: organism-based; design: dose 50 mg/kg, route oral; conditions: in vivo, 60 h; how it was run: as §1
# [18] = Plasma concentration in Swiss mouse at 20 mg/kg, po after 0.5 hrs by LC/MS analysis
# [19] = Plasma concentration in Swiss mouse at 20 mg/kg, po after 24 hrs by LC/MS analysis
# Trypanosoma cruzi [20] = test: Antitrypanosomal activity against Trypanosoma cruzi Tulahuen 6 infected in Swiss mouse assessed as mouse survival at 5 mg/kg, po qd administered on day 8 post-infection for 20 days measured on day 28 post-infection by microscopic analysis; assay type: functional, organism-based; design: dose 5 mg/kg
# Trypanosoma cruzi [21] = test: Antitrypanosomal activity against Trypanosoma cruzi Tulahuen 6 infected in Swiss mouse assessed as mouse survival at 5 mg/kg, po qd administered on day 8 post-infection measured on same day by microscopic analysis; assay type: functional, organism-based; design: dose 5 mg/kg
# Trypanosoma cruzi [22] = test: Antitrypanosomal activity against Trypanosoma cruzi Tulahuen 6 infected in Swiss mouse assessed as mouse survival at 10 mg/kg, po qd administered on day 8 post-infection measured on same day by microscopic analysis; assay type: functional, organism-based; design: dose 10 mg/kg
# Cytochrome P450 3A4 = Cytochrome P450 3A4 (Homo sapiens, UniProt P08684); test: Inhibition of CYP3A4 in human liver microsomes assessed as 6beta-hydroxylation of testosterone
# Chain of Cytochrome P450 3A4 (P08684 whole entry): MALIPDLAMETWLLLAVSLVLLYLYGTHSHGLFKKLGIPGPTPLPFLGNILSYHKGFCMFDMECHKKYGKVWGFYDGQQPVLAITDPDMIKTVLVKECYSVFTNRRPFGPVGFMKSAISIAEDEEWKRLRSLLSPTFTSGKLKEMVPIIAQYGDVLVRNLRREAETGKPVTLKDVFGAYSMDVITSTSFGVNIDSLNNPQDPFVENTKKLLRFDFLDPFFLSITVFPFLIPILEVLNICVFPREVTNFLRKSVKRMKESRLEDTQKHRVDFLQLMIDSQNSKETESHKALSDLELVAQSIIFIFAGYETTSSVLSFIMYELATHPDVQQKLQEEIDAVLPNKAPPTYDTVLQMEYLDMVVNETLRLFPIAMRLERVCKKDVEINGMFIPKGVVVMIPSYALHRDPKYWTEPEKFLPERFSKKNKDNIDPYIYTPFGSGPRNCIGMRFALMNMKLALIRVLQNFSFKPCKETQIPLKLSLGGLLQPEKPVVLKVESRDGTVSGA
# Trypanosoma cruzi [23] = test: Antitrypanosomal activity against Trypanosoma cruzi Tulahuen 6 infected in Swiss mouse assessed as mouse survival at 5 mg/kg, po qd administered on day 8 post-infection for 20 days followed by 10 days non-treatment measured on day 37 post-infection by microscopic analysis; assay type: functional, organism-based; design: dose 5 mg/kg
# Trypanosoma cruzi [24] = test: Antitrypanosomal activity against Trypanosoma cruzi Tulahuen 6 infected in Swiss mouse assessed as mouse survival at 10 mg/kg, po qd administered on day 8 post-infection for 20 days followed by 10 days non-treatment measured on day 37 post-infection by microscopic analysis; assay type: functional, organism-based; design: dose 10 mg/kg
# Trypanosoma cruzi [25] = test: Antitrypanosomal activity against Trypanosoma cruzi Tulahuen 6 infected in Swiss mouse at 5 mg/kg, po qd administered on day 8 post-infection for 20 days followed by 10 days non-treatment period followed by three cycles of immunosuppression measured on day 58 post-infection by PCR analysis; assay type: functional, organism-based; design: dose 5 mg/kg
# Trypanosoma cruzi [26] = test: Antitrypanosomal activity against Trypanosoma cruzi Tulahuen 6 infected in Swiss mouse assessed as mouse survival at 10 mg/kg, po qd administered on day 8 post-infection for 20 days measured on day 28 post-infection by microscopic analysis; assay type: functional, organism-based; design: dose 10 mg/kg
# How it was run: (§2)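 Outbred female Swiss mice (~8 weeks) infected with mouse-passaged Tulahuen TcVI trypomastigotes; oral dosing once daily for 20 days from day 8 post-infection, suspension in 0.5% HPMC, 0.4% Tween 80, 0.5% benzyl alcohol, 5% DMSO in water; blood parasitemia by microscopy (LOD 20 000 parasites/mL); mice with recurring parasitemia euthanized; survival counted per starting group; 10-day untreated period days 28–37.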
# Trypanosoma cruzi [27] = test: Antitrypanosomal activity against Trypanosoma cruzi Tulahuen 6 infected in Swiss mouse assessed as mouse survival at 20 mg/kg, po qd administered on day 8 post-infection for 20 days followed by 10 days non-treatment measured on day 37 post-infection by microscopic analysis; assay type: functional, organism-based; design: dose 20 mg/kg; how it was run: as §2
# Trypanosoma cruzi [28] = test: Antitrypanosomal activity against Trypanosoma cruzi Tulahuen 6 infected in Swiss mouse assessed as mouse survival at 20 mg/kg, po qd administered on day 8 post-infection for 20 days measured on day 28 post-infection by microscopic analysis; assay type: functional, organism-based; design: dose 20 mg/kg
smiles,measurement,setting,value
O=C(Cn1ccnc1[N+](=O)[O-])NCc1ccccc1,Activity,Trypanosoma cruzi [1],Active
same,Activity,Trypanosoma cruzi [2],inactive
FC(F)(F)c1ccc(N(c2cccnc2)C2CCN(c3ccc(C(F)(F)F)cn3)CC2)cc1,chromatographic logD,[3],> 5.3
same,clearance,[4],8.1 mL/min/kg
same,Vd,[5],4.4 L/kg
same,half-life,[6],8.6 h
same,solubility kinetic,[7],> 100 µg/mL
same,Activity,Mus musculus [8],Non-toxic
same,solubility kinetic,[9],< 1.6 µg/mL
same,IC50,Trypanosoma cruzi [10],17 nM
same,Activity,Trypanosoma cruzi [11],Active
same,Activity,Trypanosoma cruzi [12],Active
same,Activity,Mus musculus [13],Non-toxic
same,F,Mus musculus [14],95%
same,Activity,Trypanosoma cruzi [15],Active
same,half-life,[16],12.5 h
same,Activity,Mus musculus [17],Non-toxic
CC(C)(C)NC(=O)N1CCC(NC(c2ccc(C(F)(F)F)cc2)c2cccnc2)CC1 (stereo not given),Activity,Mus musculus [8],Non-toxic
same,IC50,Trypanosoma cruzi [10],61 nM
same,Activity,Trypanosoma cruzi [11],inactive
same,concentration at 0.5 h,[18],3260 nM
same,concentration at 24 h,[19],1 nM
Fc1cc(Cl)ccc1C(NC1CCN(c2ccc(C(F)(F)F)cc2)CC1)c1cccnc1 (stereo not given),Activity,Mus musculus [8],Non-toxic
same,IC50,Trypanosoma cruzi [10],11 nM
same,Activity,Trypanosoma cruzi [11],Active
N#Cc1cccc(N2CCC(NC(c3cccnc3)c3ccc(Cl)cc3F)CC2)c1 (stereo not given),Activity,Mus musculus [8],Non-toxic
same,IC50,Trypanosoma cruzi [10],13 nM
same,Activity,Trypanosoma cruzi [11],inactive
O=C([C@@H](c1ccc(Cl)cc1)c1cccnc1)N1CCN(c2ccc(C(F)(F)F)cc2)CC1,Activity,Trypanosoma cruzi [20],Active
same,Activity,Trypanosoma cruzi [21],Active
same,chromatographic logD,[3],4.5
same,Activity,Trypanosoma cruzi [22],Active
same,IC50,Cytochrome P450 3A4,15000 nM
same,clearance,[4],7.7 mL/min/kg
same,Activity,Trypanosoma cruzi [23],Active
same,Vd,[5],4.2 L/kg
same,half-life,[6],5.9 h
same,Activity,Trypanosoma cruzi [24],Active
same,solubility kinetic,[7],> 100 µg/mL
same,Activity,Mus musculus [8],Non-toxic
same,solubility kinetic,[9],1.6 µg/mL
same,Activity,Trypanosoma cruzi [25],inactive
same,Activity,Mus musculus [13],Non-toxic
same,Activity,Trypanosoma cruzi [26],Active
same,F,Mus musculus [14],64%
same,half-life,[16],8.2 h
same,Activity,Mus musculus [17],Non-toxic
Cc1cc(C(=O)NC2CCN(C(c3ccc(C#N)cc3)c3cccnc3)CC2)n(C)n1 (stereo not given),Activity,Mus musculus [8],Non-toxic
same,IC50,Trypanosoma cruzi [10],47 nM
same,Activity,Trypanosoma cruzi [11],inactive
CC[C@@H]([C@H](C)O)n1ncn(-c2ccc(N3CCN(c4ccc(OC[C@@H]5CO[C@@](Cn6cncn6)(c6ccc(F)cc6F)C5)cc4)CC3)cc2)c1=O [POSACONAZOLE],Activity,Trypanosoma cruzi [27],Active
same,Activity,Mus musculus [8],Non-toxic
same,IC50,Trypanosoma cruzi [10],1 nM
same,Activity,Trypanosoma cruzi [11],Active
same,Activity,Trypanosoma cruzi [12],Active
same,Activity,Trypanosoma cruzi [26],Active
same,Activity,Trypanosoma cruzi [15],Active
N#Cc1ccc(C(c2cccnc2)N2CCC(NC(=O)c3c(F)cccc3F)CC2)cc1 (stereo not given),Activity,Mus musculus [8],Non-toxic
same,IC50,Trypanosoma cruzi [10],19 nM
same,Activity,Trypanosoma cruzi [11],inactive
O=C(C(c1ccc(Cl)cc1)c1cccnc1)N1CCN(c2ccc(C(F)(F)F)cc2)CC1 (racemic),Activity,Trypanosoma cruzi [27],Active
same,chromatographic logD,[3],4.5
same,IC50,Cytochrome P450 3A4,16000 nM
same,Activity,Trypanosoma cruzi [28],Active
same,solubility kinetic,[7],> 100 µg/mL
same,Activity,Mus musculus [8],Non-toxic
same,solubility kinetic,[9],1.6 µg/mL
same,Activity,Trypanosoma cruzi [11],Active
same,Activity,Trypanosoma cruzi [12],inactive
same,Activity,Mus musculus [13],Non-toxic
same,Activity,Trypanosoma cruzi [15],Active
same,Activity,Mus musculus [17],Non-toxic
N#Cc1ccc(C(c2cccnc2)N2CCC(NC(=O)c3ccccc3)CC2)cc1 (stereo not given),Activity,Mus musculus [8],Non-toxic
same,IC50,Trypanosoma cruzi [10],24 nM
same,Activity,Trypanosoma cruzi [11],inactive
